Experiment [1] has as its system PC-9/ER. Kind of experiment: Induction of apoptosis in human PC-9/ER cells assessed as increased cleaved-PARP expression at 10 uM measured by Western blot analysis. Type of experiment: functional, cell-based. The procedure, abridged:
(§1)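 Resistant PC9/ER and HCC827/ER cells treated with 10 μM epigenetic inhibitor (DMSO control). Cleaved PARP detected by western blot on 10–15% SDS-PAGE with ECL, normalized to β-actin.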
A general note: A western blot detects proteins with antibodies after separation by electrophoresis.

The subject of experiment [2] is HCC827ER. Briefly: Induction of apoptosis in human HCC827ER cells assessed as increased cleaved-PARP expression at 10 uM measured by Western blot analysis. It counts as functional, cell-based. The method, boiled down: as §1
Experiment [3] concerns HCC827ER. Kind of experiment: Induction of apoptosis in human HCC827ER cells assessed as necrotic cells at 10 uM for 48 hrs by annexin V/PI staining based flow cytometric analysis (reference value: 0.3%). Type of experiment: functional. (A flow cytometer gives signals particle by particle.)
In experiment [4] the test system is HCC827ER. Briefly: Induction of apoptosis in human HCC827ER cells assessed as viable cells at 10 uM for 48 hrs by annexin V/PI staining based flow cytometric analysis (reference value: 94.4%). Type of experiment: functional. As to conditions: read-out: Activity.
Experiment [5] concerns HCC827ER. Briefly: Induction of apoptosis in human HCC827ER cells assessed as late apoptotic cells at 10 uM for 48 hrs by annexin V/PI staining based flow cytometric analysis (reference value: 3.5%). It counts as functional.
The subject of experiment [6] is PC-9/ER. Kind of experiment: Induction of apoptosis in human PC-9/ER cells assessed as early apoptotic cells at 10 uM for 48 hrs by annexin V/PI staining based flow cytometric analysis (reference value: 1.9%). Type of experiment: functional.
Experiment [7] deals with HCC827ER. Kind of experiment: Induction of apoptosis in human HCC827ER cells assessed as early apoptotic cells at 10 uM for 48 hrs by annexin V/PI staining based flow cytometric analysis (reference value: 1.8%). It counts as functional.
For experiment [8], the system named is PC-9/ER. Briefly: Induction of apoptosis in human PC-9/ER cells assessed as viable cells at 10 uM for 48 hrs by annexin V/PI staining based flow cytometric analysis (reference value: 94.2%). As to conditions: read-out: Activity. It counts as functional.
Experiment [9] has as its system PC-9/ER. Briefly: Induction of apoptosis in human PC-9/ER cells assessed as necrotic cells at 10 uM for 48 hrs by annexin V/PI staining based flow cytometric analysis (reference value: 0.1%). It counts as functional.
Experiment [10] deals with PC-9/ER. Briefly: Induction of apoptosis in human PC-9/ER cells assessed as late apoptotic cells at 10 uM for 48 hrs by annexin V/PI staining based flow cytometric analysis (reference value: 3.8%). It counts as functional.
Experiment [11] relates to PC-9/ER. Briefly: Antiproliferative activity against human PC-9/ER cells assessed as inhibition of cell growth upto 10 uM incubated for 48 hrs by MTT assay. It counts as functional, cell-based. The procedure, abridged: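 PC9/ER cells (made resistant by 3 months in Erlotinib, 0.5–2 μM, RPMI-1640 with 10% FBS) seeded at 8 × 10^4 cells/ml, left overnight, then exposed to 5 or 10 μM inhibitor (DMSO control) for 48 h. MTT (2.5 mg/ml stock) was added for 4 h at 37 °C, formazan dissolved in DMSO, OD read at 570 nm.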

Experiment [12] is described as follows: Upregulation of PTEN mRNA expression level in human PC-9/ER cells assessed as increase in fold change at 10 uM by Western blot analysis. As to conditions: in the assay text read “real-time RT-PCR” for “Western blot analysis”. It counts as functional. The procedure, abridged: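 PC9/ER cells were treated with 10 μM UNC0638 or transfected with 20 nM EHMT2 siRNA, with DMSO or scramble siRNA as controls. Total RNA was extracted, reverse transcribed, and PTEN mRNA measured by SYBR Green real-time RT-PCR, normalized to GAPDH and expressed as fold change versus control. PTEN protein was checked separately by western blot against β-actin.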

In experiment [13] the test system is Mus musculus. Briefly: In vivo inhibition of AKT phosphorylation in human PC-9/ER cells xenografted SCID mouse assessed as reduction of H3K9Me2 expression at 2.5 mg/kg, ip bid for 3 weeks. Type of experiment: functional, organism-based. The procedure, abridged:
(§2)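 Tumors were excised after 3 weeks from PC9/ER xenografts in SCID mice dosed with UNC0642 (2.5 mg/kg bid i.p.) with or without Erlotinib (12.5 mg/kg/day i.p.), saline as control. Tissue lysates were run on western blot for H3K9Me2, PTEN, p-AKT and AKT, normalized to β-actin or Histone3.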

The test system of experiment [14] is PC-9/ER. Kind of experiment: Antitumor activity against human PC-9/ER cells xenografted in SCID mouse assessed as reduction of tumor weight at 2.5 mg/kg, ip bid for 3 weeks in presence of erlotinib relative to control. Type of experiment: functional. Also on record: scale not given: the % may be the effect or the level left. The method, boiled down: (§3)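 Male SCID mice, 7–8 weeks old, injected s.c. in the right flank with 5 × 10^6 PC9/ER cells in PBS. At an average tumor volume of 50 mm3, randomized into groups of n = 6: saline, UNC0642 2.5 mg/kg bid i.p., Erlotinib 12.5 mg/kg/day i.p., or both. Tumor volume tracked and body weight recorded; tumors weighed after sacrifice at 3 weeks.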
On the technique in general: Xenograft models place foreign cells or tissue in a host animal.

Experiment [15] relates to Mus musculus. Briefly: In vivo inhibition of AKT phosphorylation in human PC-9/ER cells xenografted SCID mouse assessed as increase in PTEN expression at 2.5 mg/kg, ip bid for 3 weeks. It counts as functional, organism-based. The method, boiled down:
as §2

Experiment [16] has as its system PC-9/ER. Kind of experiment: Antitumor activity against human PC-9/ER cells xenografted in SCID mouse assessed as reduction of tumor weight at 2.5 mg/kg, ip bid for 3 weeks relative to control. Also on record: scale not given: the % may be the effect or the level left. It counts as functional. The method, boiled down: as §3
Experiment [17] deals with PC-9/ER. Briefly: Antitumor activity against human PC-9/ER cells xenografted in SCID mouse assessed as inhibition of tumor growth at 2.5 mg/kg, ip bid for 3 weeks. Type of experiment: functional, organism-based. The method, boiled down:
as §3

Active and inactive are the calls of the source. The calls are words filed in the database; no cut-off is given here.

Consider ten molecules from ChEMBL document CHEMBL5712896, “Targeting EHMT2 reverses EGFR-TKI resistance in NSCLC by epigenetically regulating the PTEN/AKT signaling pathway” (2018).

In the case of `CC(C)N(C[C@H]1O[C@@H](n2cnc3c(N)ncnc32)[C@H](O)[C@@H]1O)[C@H]1C[C@@H](CCc2nc3cc(C(C)(C)C)ccc3[nH]2)C1`, the outcome in the experiment on PC-9/ER [1] and in the experiment with HCC827ER [2] was inactive.

Regarding `O=C(/C=C/c1cccc(S(=O)(=O)Nc2ccccc2)c1)NO` [BELINOSTAT], the Activity in the experiment with HCC827ER [3] is given as 1.3%; with HCC827ER [5], 7%; in the experiment on PC-9/ER [6] it was 12.8%; with HCC827ER [7], 9.4%; with PC-9/ER [9], 0.9%; in the experiment with PC-9/ER [10], 10.5%. Also, the viability at 10 µM with HCC827ER [4] came out at 82.3%; with PC-9/ER [8], 75.8%. Moreover, the outcome in the experiment on PC-9/ER [11] was Active.

On to `COc1cc2c(NC3CCN(C(C)C)CC3)nc(C3CCCCC3)nc2cc1OCCCN1CCCC1`, for which, in experiment [12], the “fold change (FC)” value is 2.5. Further, the outcome in the experiment with PC-9/ER [1], in the experiment with HCC827ER [2] and in the experiment with PC-9/ER [11] was Active. Besides, the Activity with HCC827ER [3] is on record as 0%; in the experiment with HCC827ER [5] it was 15%; in the experiment on PC-9/ER [6], 40.8%; with HCC827ER [7], 43.1%; in the experiment with PC-9/ER [9], 0.2%; in the experiment with PC-9/ER [10], 20.5%. The viability at 10 µM with HCC827ER [4] is 41.9%; in the experiment with PC-9/ER [8] it was 38.5%.

In the case of `Cc1cn(CCN2CCN(c3ccccc3-c3cc(C#N)cc(C(=O)NCCCN4CCCC4)c3)CC2)c2ccccc12`, the outcome with PC-9/ER [1] and with HCC827ER [2] was inactive.

Take `Nc1ncn([C@@H]2O[C@H](CO)[C@@H](O)[C@H]2O)c(=O)n1`: the result with PC-9/ER [1], with HCC827ER [2] and with PC-9/ER [11] was Active.

On to `CC[C@H](C)n1cc(C)c2c(C(=O)NCc3c(C)cc(C)[nH]c3=O)cc(-c3ccc(N4CCNCC4)nc3)cc21`, for which the result in the experiment with PC-9/ER [1], in the experiment on HCC827ER [2] and with PC-9/ER [11] was Active.

For the molecule `COc1cc2nc(N3CCCC3)nc(NCCCCCN3CCCC3)c2cc1OC`, the outcome in the experiment with PC-9/ER [1] and in the experiment with HCC827ER [2] was inactive.

In the case of `Cc1sc2c(c1C)C(c1ccc(Cl)cc1)=N[C@@H](CC(=O)OC(C)(C)C)c1nnc(C)n1-2`, the Activity worked out at 0.2% in the experiment with HCC827ER [3]; 10% with HCC827ER [5]; 4.8% in the experiment with PC-9/ER [6]; 26.4% with HCC827ER [7]; 0.2% with PC-9/ER [9]; 5.2% with PC-9/ER [10]. Also, the results for the viability at 10 µM in the experiment on HCC827ER [4] and in the experiment on PC-9/ER [8] were 63.4% and 89.8%, respectively. Besides, in the experiment on PC-9/ER [11], the result was Active.

As to `COc1cc2c(NC3CCN(C(C)C)CC3)nc(N3CCC(F)(F)CC3)nc2cc1OCCCN1CCCC1`, the inhibition result with Mus musculus [13] and in the experiment with Mus musculus [15] was “Active” each time. Besides, the results for the Activity in the experiment on PC-9/ER [14] and in the experiment with PC-9/ER [16] were 68.2% and 37.2%, respectively. In addition, the outcome in the experiment with PC-9/ER [17] was Active.

`O=C(O)CCNc1cc(N2CCc3ccccc3CC2)nc(-c2ccccn2)n1`: the outcome with PC-9/ER [1] and in the experiment on HCC827ER [2] was inactive.
